For data set [1], the system named is Vero. Kind of data set: Cytotoxicity against African green monkey Vero cells. The conditions noted are these: Chlorocebus sabaeus. The format is cell-based.
The nature of data set [2]: Intrinsic clearance in CD-1 mouse liver microsomes at 0.5 uM after 30 mins in presence of NADPH by UPLC-MS/MS analysis. The format is ADME, microsome. The settings on record: 0.5 h.
Data set [3] can be described thus: Kinetic solubility of the compound in water up to 250 uM by laser nephelometry. The format is physicochemical. The settings on record: read-out: Kinetic_solubility. The method in brief: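 Measured in water after dilution from a DMSO solution of compound.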
Data set [4] is described as follows: Selectivity ratio of pEC50 for African green monkey Vero cells to pEC50 for Trypanosoma cruzi amastigote forms infected in African green monkey Vero cells. It counts as toxicity. In short, it runs like this:
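Ratio of Vero pEC50 to T. cruzi intracellular amastigote pEC50, with both values from the Vero-cell amastigote culture format.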

In data set [5] the test system is Trypanosoma cruzi. Kind of data set: Antitrypanosomal activity against Trypanosoma cruzi amastigote forms infected in African green monkey Vero cells. The format is functional, organism-based. The method in brief:
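T. cruzi amastigotes cultured intracellularly in Vero host cells. EC50 determined from concentration-response, reported as pEC50. Mean of two determinations ± range, or of three or more ± standard deviation, depending on the series.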

The target in data set [6] is Sterol 14-alpha demethylase (Trypanosoma cruzi (strain CL Brener), UniProt Q7Z1V1). Kind of data set: (§1) Inhibition of Trypanosoma cruzi CYP51.
Chain of Sterol 14-alpha demethylase (Q7Z1V1 whole entry): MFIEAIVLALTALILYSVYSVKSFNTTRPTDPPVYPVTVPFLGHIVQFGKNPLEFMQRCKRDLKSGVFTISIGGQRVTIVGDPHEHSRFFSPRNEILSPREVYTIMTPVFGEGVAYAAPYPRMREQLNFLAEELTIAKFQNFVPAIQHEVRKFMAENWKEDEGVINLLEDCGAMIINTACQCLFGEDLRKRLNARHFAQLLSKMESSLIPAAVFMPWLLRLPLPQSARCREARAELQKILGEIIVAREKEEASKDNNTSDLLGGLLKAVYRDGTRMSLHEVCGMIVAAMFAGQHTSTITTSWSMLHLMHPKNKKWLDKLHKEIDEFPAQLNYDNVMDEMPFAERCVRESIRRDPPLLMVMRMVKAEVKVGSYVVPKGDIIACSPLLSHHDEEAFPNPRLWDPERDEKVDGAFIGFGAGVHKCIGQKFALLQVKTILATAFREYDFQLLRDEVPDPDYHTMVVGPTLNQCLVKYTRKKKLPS
Data set [7] concerns the target Sterol 14-alpha demethylase (Trypanosoma cruzi (strain CL Brener)) (UniProt Q7Z1V1). The data set is described as §1.
Data set [8] concerns the target Voltage-gated inwardly rectifying potassium channel KCNH2 (Homo sapiens, UniProt Q12809). Kind of data set: Inhibition of human ERG.
Data set [9] has as its target Cannabinoid receptor 1 (Homo sapiens, UniProt P21554). The experiment in a line: Inhibition of CB1 (unknown origin).
Data set [10] concerns the target Aurora kinase B (Homo sapiens, UniProt Q96GD4). Kind of data set: Inhibition of aurora B (unknown origin).

The record followed here is ChEMBL document CHEMBL4229528, “2,4-Diamino-6-methylpyrimidines for the potential treatment of Chagas' disease” (Bioorg Med Chem Lett, 2018).

The structures appear in SMILES notation. Values after ≈ are worked out from the molar mass of the structure shown. Active and inactive are the calls of the source. The rule behind the calls is not given here.

Chain of Sterol 14-alpha demethylase (Trypanosoma cruzi (strain CL Brener)) (Q7Z1V1 whole entry, looked up): as the sequence (Q7Z1V1 whole entry) above
Chain of Voltage-gated inwardly rectifying potassium channel KCNH2 (Q12809 whole entry): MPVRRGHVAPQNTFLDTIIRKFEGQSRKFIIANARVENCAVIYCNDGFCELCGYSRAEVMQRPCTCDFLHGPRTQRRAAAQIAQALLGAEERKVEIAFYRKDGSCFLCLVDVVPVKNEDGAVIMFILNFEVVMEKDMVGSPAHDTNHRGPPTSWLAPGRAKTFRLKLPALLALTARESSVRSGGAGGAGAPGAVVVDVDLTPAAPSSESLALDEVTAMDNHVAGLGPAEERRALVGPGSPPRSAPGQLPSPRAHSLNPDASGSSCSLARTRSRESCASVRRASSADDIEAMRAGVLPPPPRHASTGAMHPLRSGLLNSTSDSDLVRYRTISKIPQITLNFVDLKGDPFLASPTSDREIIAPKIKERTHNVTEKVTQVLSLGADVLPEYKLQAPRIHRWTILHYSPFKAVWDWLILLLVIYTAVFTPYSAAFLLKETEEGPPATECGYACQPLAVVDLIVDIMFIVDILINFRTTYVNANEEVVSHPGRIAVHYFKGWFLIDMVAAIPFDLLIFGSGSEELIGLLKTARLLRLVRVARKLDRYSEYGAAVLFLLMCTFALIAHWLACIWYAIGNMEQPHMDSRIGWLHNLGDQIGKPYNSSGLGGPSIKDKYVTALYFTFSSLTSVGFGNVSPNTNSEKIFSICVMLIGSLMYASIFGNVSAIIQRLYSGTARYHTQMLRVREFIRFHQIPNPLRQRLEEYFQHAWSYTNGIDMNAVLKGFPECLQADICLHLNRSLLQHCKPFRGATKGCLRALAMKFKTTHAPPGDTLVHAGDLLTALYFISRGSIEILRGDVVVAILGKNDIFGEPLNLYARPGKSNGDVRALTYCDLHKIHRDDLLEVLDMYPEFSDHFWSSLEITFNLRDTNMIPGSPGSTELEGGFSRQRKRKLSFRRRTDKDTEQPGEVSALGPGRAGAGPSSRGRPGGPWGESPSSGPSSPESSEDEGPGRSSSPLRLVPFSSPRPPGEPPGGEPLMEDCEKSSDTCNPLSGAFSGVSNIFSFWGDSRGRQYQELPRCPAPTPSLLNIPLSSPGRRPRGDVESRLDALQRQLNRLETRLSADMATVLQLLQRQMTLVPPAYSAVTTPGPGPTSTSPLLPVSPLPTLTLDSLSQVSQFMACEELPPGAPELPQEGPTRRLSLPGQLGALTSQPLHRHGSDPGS
Chain of Aurora kinase B (Q96GD4 whole entry): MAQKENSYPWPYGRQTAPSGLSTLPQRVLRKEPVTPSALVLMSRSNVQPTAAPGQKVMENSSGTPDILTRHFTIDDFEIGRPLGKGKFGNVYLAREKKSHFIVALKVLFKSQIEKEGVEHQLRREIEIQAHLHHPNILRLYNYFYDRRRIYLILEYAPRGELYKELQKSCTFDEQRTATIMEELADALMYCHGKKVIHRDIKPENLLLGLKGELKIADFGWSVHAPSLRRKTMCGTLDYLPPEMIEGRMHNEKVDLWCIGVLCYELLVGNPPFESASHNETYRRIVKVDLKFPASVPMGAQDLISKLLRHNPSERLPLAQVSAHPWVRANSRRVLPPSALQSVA
Chain of Cannabinoid receptor 1 (P21554 whole entry): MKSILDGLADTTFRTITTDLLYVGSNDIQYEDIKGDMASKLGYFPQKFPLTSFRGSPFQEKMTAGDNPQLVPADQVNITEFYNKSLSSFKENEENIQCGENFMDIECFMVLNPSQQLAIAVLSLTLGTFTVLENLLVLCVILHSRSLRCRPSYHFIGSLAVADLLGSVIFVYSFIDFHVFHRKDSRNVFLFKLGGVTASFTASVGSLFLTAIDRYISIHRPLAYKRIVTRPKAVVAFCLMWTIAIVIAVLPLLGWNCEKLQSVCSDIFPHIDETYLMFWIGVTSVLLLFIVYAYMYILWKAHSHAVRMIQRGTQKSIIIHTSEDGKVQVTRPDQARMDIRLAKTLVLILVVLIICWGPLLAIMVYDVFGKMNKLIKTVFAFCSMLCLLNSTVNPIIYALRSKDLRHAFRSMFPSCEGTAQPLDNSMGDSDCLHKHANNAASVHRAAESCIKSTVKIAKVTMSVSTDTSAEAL

In data set [1], `COc1cc(Nc2nc(C(=O)N3CCCC3)cc(N(C)C)n2)ccc1F` showed an EC50 of more than 50.1 µM. Further, the CLH in data set [2] was 3.4 mL/min/g. The solubility kinetic in data set [3] was more than 250 µM. Besides, the selectivity ratio in data set [4] is more than 1.6.

As to `COc1cc(Nc2nc(C)cc(N3CCCCC3)n2)ccc1F`, the EC50 in data set [5] is 1 µM; in data set [1] it was 15.8 µM. The CLH in data set [2] came out at 17 mL/min/g. For the same molecule, in data set [3], the solubility kinetic was found to be 160 µM (≈ 50.6 µg/mL). Moreover, the selectivity ratio in [4] was found to be 16.

With `Cc1cc(N(C)C)nc(NCC2CCOCC2)n1`, the EC50 is 15.8 µM in [5] and more than 50.1 µM in [1]. Also, the CLH in data set [2] came out at 3.8 mL/min/g. In addition, the solubility kinetic in [3] was more than 250 µM. Moreover, the selectivity ratio in data set [4] is more than 3.

`COc1cc(Nc2nc(C)cc(N3CCC(F)(F)C3)n2)ccc1F`: the EC50 in data set [5] is 7.94 µM. Also, the CLH in data set [2] came out at 35 mL/min/g. The solubility kinetic in data set [3] is more than 250 µM. For the same molecule, in data set [4], the selectivity ratio was determined as 4.

Molecule `COc1cc(Nc2nc(C)cc(N3CCCC(C#N)C3)n2)ccc1F` (centres undefined) had an EC50 in data set [5] of 7.94 µM. Further, the solubility kinetic in data set [3] was 219 µM (≈ 74.8 µg/mL). Further, in [4], the selectivity ratio worked out at 5.

Regarding `COc1cc(Nc2nc(CO)cc(N(C)C)n2)ccc1F`, the EC50 in [5] is 7.94 µM; in [1] it was more than 50.1 µM. Besides, the CLH in data set [2] came out at 35 mL/min/g. Also, the solubility kinetic in [3] was more than 250 µM. The selectivity ratio in [4] is more than 6.

In [5], `COc1cc(OC)cc(C(=O)Nc2ccc(Nc3nc(C)cc(N(C)C)n3)cc2)c1` gave a 50% effective concentration (EC50) of 0.158 µM. Moreover, the CLH in data set [2] was 0.7 mL/min/g. Besides, the solubility kinetic in data set [3] came to 20 µM (≈ 8.15 µg/mL). In addition, in [6], the IC50 is more than 10 µM. In addition, in data set [4], the selectivity ratio is 40.

For `Cc1cc(N(C)C)nc(Nc2ccc(C(=O)N3CCCCC3)cc2)n1`, in data set [1], the EC50 is more than 50.1 µM. The selectivity ratio in data set [4] was more than 25.

As to `COc1ccc(Nc2nc(C)cc(N(C)C)n2)cc1`, the values for the EC50 in data set [5] and in [1] were 1.58 µM and more than 50.1 µM, respectively. Further, the CLH in [2] was determined as 10 mL/min/g. Further, in [3], the solubility kinetic was more than 250 µM. For the same molecule, in [4], the selectivity ratio is more than 32.

Take `Cc1cc(N(C)C)nc(NCc2ccccc2)n1`: the EC50 in data set [1] was more than 50.1 µM. The CLH in [2] is 28 mL/min/g. In data set [3], the solubility kinetic is more than 250 µM. Moreover, in data set [7], the inhibition result is “inactive”. The selectivity ratio in data set [4] is more than 16.

The molecule `COc1cc(Nc2nc(C)cc(N(C)C)n2)ccc1F` gave an EC50 in data set [5] of 0.398 µM. For the same molecule, the CLH in data set [2] worked out at 17 mL/min/g. Also, in [8], the IC50 was 5.01 µM. The solubility kinetic in data set [3] is more than 250 µM. Also, in [7], the inhibition entry is “inactive”. The selectivity ratio in [4] turned out to be 80.

Regarding `COc1cc(Nc2nc(C)cc(N3CCOCC3)n2)ccc1F`, the concentration giving a half-maximal response (EC50) in data set [5] is 7.94 µM; in data set [1], more than 50.1 µM. For the same molecule, the CLH in data set [2] turned out to be 18 mL/min/g. Besides, the solubility kinetic in data set [3] was more than 250 µM. The selectivity ratio in data set [4] is more than 6.

In turn, `COc1cc(Nc2cc(C)nc(NCc3ccccc3)n2)ccc1F` showed a 50% effective concentration (EC50) in data set [1] of 5.01 µM. Besides, the CLH in [2] came to 10 mL/min/g. Moreover, the solubility kinetic in data set [3] stood at 180 µM (≈ 60.9 µg/mL). In addition, the selectivity ratio in data set [4] is 63.

As for `Cc1cc(Nc2ccc(F)cc2)nc(NCc2ccccc2)n1`, the EC50 in data set [5] is 0.398 µM; in data set [1] it was 7.94 µM. Also, the CLH in data set [2] is 10 mL/min/g. In addition, the solubility kinetic in [3] was more than 250 µM. The selectivity ratio in data set [4] stood at 20.

For the molecule `COc1cccc(Nc2cc(C)nc(NCc3ccccc3)n2)c1`, the figures for the EC50 in [5] and in data set [1] were 0.2 µM and 7.94 µM, respectively. For the same molecule, the CLH in data set [2] amounted to 20 mL/min/g. In addition, the solubility kinetic in data set [3] is more than 250 µM. In data set [4], the selectivity ratio is 40.

On to `Cc1cc(N(C)C)nc(NCc2ccc(Cl)cc2)n1`, for which the concentration for a half-maximal effect (EC50) was 1 µM in data set [5] and 25.1 µM in data set [1]. The CLH in data set [2] amounted to 12 mL/min/g. Besides, in [3], the solubility kinetic was more than 250 µM. Also, the selectivity ratio in data set [4] came out at 25.

In the case of `COc1cc(Nc2nc(C)cc(NCc3ccccc3)n2)ccc1F`, the EC50 in data set [5] is 0.794 µM; in [1], 5.01 µM. Besides, the CLH in [2] came to 8 mL/min/g. The solubility kinetic in data set [3] is more than 250 µM. Also, in [4], the selectivity ratio came to 6.3.

On to `Cc1cc(N(C)C)nc(Nc2ccc3c(c2)OCO3)n1`, for which the EC50 is 1.26 µM in data set [5] and more than 50.1 µM in data set [1]. Moreover, the CLH in data set [2] was 14 mL/min/g. The solubility kinetic in data set [3] was more than 250 µM. Also, the selectivity ratio in data set [4] is more than 40.

On to `Cc1cc(N(C)C)nc(Nc2ccc(C(=O)NCc3ccccc3)cc2)n1`, for which the EC50 in [5] is 1.26 µM; in data set [1] it was 5.01 µM. For the same molecule, the selectivity ratio in [4] was 4.

For the molecule `COc1cc(Nc2nccc(N(C)C)n2)ccc1F`, the EC50 is 3.98 µM in data set [5] and more than 50.1 µM in data set [1]. Also, the CLH in data set [2] stood at 29 mL/min/g. In addition, the solubility kinetic in data set [3] worked out at 160 µM (≈ 42 µg/mL). Also, in data set [4], the selectivity ratio is more than 13.

On to `COc1cc(Nc2nc(N(C)C)cc(C(F)(F)F)n2)ccc1F`, for which the EC50 in data set [5] is 25.1 µM; in [1], more than 50.1 µM. Also, the solubility kinetic in [3] stood at 110 µM (≈ 36.3 µg/mL). Besides, the selectivity ratio in data set [4] was more than 2.

As for `Cc1cc(N(C)C)nc(NC2CCN(C(=O)Cc3ccc(F)cc3F)CC2)n1`, in data set [1], the EC50 is more than 50.1 µM. Also, the selectivity ratio in [4] is more than 16.

In the case of `Cc1cc(N(C)C)nc(N[C@H]2CC[C@H](NC(=O)c3ccccc3)CC2)n1`, the EC50 in [5] is 1.26 µM; in data set [1], more than 50.1 µM. The solubility kinetic in data set [3] is more than 250 µM. The selectivity ratio in [4] was more than 40.

In data set [1], `COc1cc(Nc2nc(C(C)C)cc(N(C)C)n2)ccc1F` gave an EC50 of more than 50.1 µM. In addition, the CLH in [2] came to 50 mL/min/g. Moreover, the solubility kinetic in data set [3] was 170 µM (≈ 51.7 µg/mL). Besides, the selectivity ratio in [4] is more than 25.

For the molecule `Cc1cc(N(C)C)nc(N[C@H](C)c2ccccc2)n1`, the EC50 was 1.26 µM in data set [5] and more than 50.1 µM in data set [1]. The CLH in [2] stood at 11 mL/min/g. In addition, the solubility kinetic in data set [3] is more than 250 µM. The selectivity ratio in data set [4] is more than 40.

Turning to `COc1cccc(Nc2nc(C)cc(N(C)C)n2)c1`, the EC50 in [5] was 0.794 µM; in [1] it was more than 50.1 µM. Also, the CLH in [2] was determined as 15 mL/min/g. Further, in data set [3], the solubility kinetic is more than 250 µM. The selectivity ratio in [4] is more than 63.

As for `COc1ccccc1NC(=O)c1ccc(Nc2nc(C)cc(N(C)C)n2)cc1`, the EC50 in data set [5] is 0.794 µM; in [1] it was 0.631 µM. Further, the selectivity ratio in data set [4] amounted to 1.3.

As for `COc1cc(OC)cc(C(=O)N[C@H]2CC[C@H](Nc3nc(C)cc(N(C)C)n3)CC2)c1`, in data set [5], the concentration for a half-maximal effect (EC50) is 0.398 µM. Also, the IC50 in data set [9] was 0.0631 µM; in data set [10], 0.0398 µM; in data set [8] it was 3.98 µM. The CLH in data set [2] is 4.2 mL/min/g. Further, the solubility kinetic in data set [3] is more than 250 µM. Besides, the inhibition result in data set [7] was “inactive”. Further, in [4], the selectivity ratio is 100.

For the molecule `COc1cc(Nc2nc(C)cc(N3CCCC3)n2)ccc1F`, in data set [2], the CLH was 14 mL/min/g. In addition, in [3], the solubility kinetic amounted to 220 µM (≈ 66.5 µg/mL). Also, the selectivity ratio in [4] worked out at 63.

Consider `CCOC1CCCN(c2cc(C)nc(Nc3ccc(F)c(OC)c3)n2)C1` (centres undefined), for which the EC50 is 1.58 µM in [5] and 25.1 µM in [1]. For the same molecule, the CLH in [2] came out at 35 mL/min/g. For the same molecule, the solubility kinetic in data set [3] was more than 250 µM. Besides, in data set [4], the selectivity ratio was 16.
